Here are results for eight compounds from ChEMBL document CHEMBL1926624, “Secondary metabolites from the roots of Neolitsea daibuensis and their anti-inflammatory activity” (J Nat Prod, 2011).

Values after ≈ are worked out from the molar mass of the structure shown.

Data set [1] is described as follows: Antiinflammatory activity in human neutrophils assessed as inhibition of fMLP-induced superoxide anion production. Particulars: Neutrophil. In kind it is functional, cell-based.
Data set [2] can be described thus: Antiinflammatory activity in human neutrophils assessed as inhibition of […] superoxide anion production. In kind it is functional, cell-based. Particulars: Neutrophil.
A short description of data set [3]: Cytotoxicity against mouse RAW264.7 cells assessed as reduction in cell viability after 3 hrs by alamar blue assay. The data set is classed as cell-based. The method in brief:
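Viability was tested in the same RAW 264.7 wells after the supernatant was removed for nitrite. 10% AlamarBlue in DMEM was added and the plates incubated at 37 °C. Absorbance was read at 570/600 nm against cell-free blanks, with LPS+vehicle wells set as 100% viability. CC50 = concentration lowering viability by 50%; mean ± SE.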

In data set [4] the target is T1, Nitric oxide synthase, inducible (Mus musculus) (UniProt P29477).
T1 sequence (whole entry): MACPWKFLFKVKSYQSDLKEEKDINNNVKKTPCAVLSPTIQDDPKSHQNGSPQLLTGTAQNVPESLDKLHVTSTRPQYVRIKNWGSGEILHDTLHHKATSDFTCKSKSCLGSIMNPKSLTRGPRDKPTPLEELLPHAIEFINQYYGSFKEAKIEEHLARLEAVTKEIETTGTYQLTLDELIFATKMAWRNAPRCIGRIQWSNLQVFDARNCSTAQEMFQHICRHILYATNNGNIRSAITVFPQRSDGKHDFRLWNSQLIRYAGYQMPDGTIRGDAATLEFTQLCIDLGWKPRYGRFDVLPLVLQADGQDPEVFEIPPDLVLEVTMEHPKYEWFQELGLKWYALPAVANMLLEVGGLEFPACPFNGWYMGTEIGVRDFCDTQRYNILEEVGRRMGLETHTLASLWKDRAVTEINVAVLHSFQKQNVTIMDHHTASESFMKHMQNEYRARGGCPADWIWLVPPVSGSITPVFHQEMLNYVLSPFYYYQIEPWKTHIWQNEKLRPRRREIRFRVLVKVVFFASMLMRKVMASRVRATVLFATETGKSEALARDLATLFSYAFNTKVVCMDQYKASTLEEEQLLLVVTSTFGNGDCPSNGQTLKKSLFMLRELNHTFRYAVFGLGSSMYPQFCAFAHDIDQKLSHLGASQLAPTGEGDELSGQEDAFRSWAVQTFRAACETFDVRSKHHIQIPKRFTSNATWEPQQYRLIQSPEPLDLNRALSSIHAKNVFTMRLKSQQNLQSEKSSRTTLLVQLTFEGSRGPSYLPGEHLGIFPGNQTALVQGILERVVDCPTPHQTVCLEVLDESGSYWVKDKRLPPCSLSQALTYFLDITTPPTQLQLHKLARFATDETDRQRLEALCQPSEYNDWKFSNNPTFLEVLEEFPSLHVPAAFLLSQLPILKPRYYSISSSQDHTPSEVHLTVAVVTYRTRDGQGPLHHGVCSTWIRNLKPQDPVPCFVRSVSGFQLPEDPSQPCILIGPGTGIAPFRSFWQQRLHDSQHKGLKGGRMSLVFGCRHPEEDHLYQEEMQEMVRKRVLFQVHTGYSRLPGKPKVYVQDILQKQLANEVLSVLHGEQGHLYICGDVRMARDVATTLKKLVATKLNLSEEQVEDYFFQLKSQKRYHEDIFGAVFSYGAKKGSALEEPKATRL
In words: Inhibition of iNOS-mediated NO production in LPS-stimulated mouse RAW264.7 cells after 24 hrs by Griess reagent method relative to control. The data set is classed as cell-based. The essentials: (§1)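 RAW 264.7 murine macrophages in DMEM with 10% FCS were grown to confluence for 24 h, then held serum-free for 4 h. Test agent, or 0.1% DMSO vehicle, was given with LPS (200 ng/mL) for 24 h. Supernatant nitrite was measured with Griess reagent (10 min, room temperature) at A550 against a NaNO2 standard curve. % inhibition is relative to vehicle+LPS; Emax at 100 μM; IC50 = concentration giving 50% Emax; n = 4−6.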

Data set [5] addresses T2, Nitric oxide synthase, inducible (Mus musculus, UniProt P29477).
T2 sequence (P29477 whole entry): T1 sequence (whole entry)
In words: Inhibition of iNOS-mediated NO production in LPS-stimulated mouse RAW264.7 cells after 24 hrs by Griess reagent method. The data set is classed as cell-based. The method in brief: as §1

Data set [6] addresses T1, Nitric oxide synthase, inducible (Mus musculus). In words: Inhibition of iNOS-mediated NO production in LPS-stimulated mouse RAW264.7 cells at 25 uM after 24 hrs by Griess reagent method relative to control. In kind it is cell-based. The essentials: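 Confluent RAW 264.7 cells, serum-starved 4 h, received test agent at 25 μM, or 0.1% DMSO vehicle, together with LPS (200 ng/mL) for 24 h. Supernatant nitrite was read by Griess reaction, A550, against a NaNO2 standard curve. Result is maximal inhibition expressed as % of vehicle+LPS nitrite; n = 4−6.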

Another data set deals with RAW264.7. In words: Cytotoxicity against mouse RAW264.7 cells assessed as reduction in cell viability at 50 uM after 3 hrs by alamar blue assay. In kind it is cell-based. The following applies: raw264.7, 3 h.

Consider `C/C1=C\CCC2=C[C@@H](OC2=O)c2c(C)coc2C1` [LINDERALACTONE], for which the IC50 in data set [1] and in data set [2] was 8.48 µg/mL (≈ 34.7 µM) throughout.

As to `N=C(N)NN` [PIMAGEDINE], the CC50 at 3 h in data set [3] is greater than 100 µM. Besides, the Emax in data set [4] amounted to 83.5%. Besides, the IC50 in data set [5] is 28.5 µM.

As for `COc1cc(O)c2c(=O)c(-c3ccc(O)cc3)coc2c1` [PRUNETIN], the CC50 at 3 h in data set [3] was greater than 100 µM. Also, in data set [4], the Emax was determined as 94.8%. Also, the IC50 in data set [5] was determined as 10.5 µM.

With `COc1cc(O)c2c(c1)O[C@H](c1ccc(O)cc1)CC2=O` [SAKURANETIN], the CC50 at 3 h in data set [3] is greater than 100 µM. For the same compound, the Emax in data set [4] amounted to 85.2%. Also, the midpoint of inhibition in data set [5], the IC50, lay at 19.6 µM.

On to `Cc1coc2c1[C@H]1C=C(CC[C@@H]3O[C@@]3(C)C2)C(=O)O1` [PSEUDONEOLINDERANE], for which the IC50 in data set [1] and in data set [2] was 3.21 µg/mL (≈ 12.3 µM) in each case.

Consider `COc1cc2c([nH]c3ccc(O)cc32)c(Cc2ccc(O)cc2)n1` [DAIBUCARBOLINE A], for which the CC50 at 3 h in data set [3] worked out at 94.8 µM. Also, in data set [4], the Emax was 96.1% and the inhibition result is “Dose-dependent effect”. Besides, the midpoint of inhibition in data set [5], the IC50, lay at 18.4 µM.

For `C=C[C@@]1(C)Cc2occ(C)c2[C@@H]2OC(=O)C(=C)[C@@H]21` [ISOLINDERALACTONE], the CC50 at 3 h in data set [3] is 66.4 µM. The Emax in data set [6] turned out to be 100%. In addition, the Activity entry in the data set on RAW264.7 was “Toxic”. In data set [5], this compound had an IC50 of 0.3 µM.

In the case of `N=C(NCCC[C@H](N)C(=O)O)N[N+](=O)[O-]` [NITROARGININE], the CC50 at 3 h in data set [3] was greater than 100 µM. For the same compound, the Emax in data set [4] turned out to be 41.2%. Further, the 50% inhibitory concentration (IC50) in data set [5] is 144 µM.
